Data from ChEMBL document CHEMBL1158098, “Crassolides A-F, cembranoids with a trans-fused lactone from the soft coral Sarcophyton crassocaule” (J Nat Prod, 2006).
In brackets after ≈: the same amount, converted by molar mass.

Key:
Format in all cases: functional, cell-based
[1] = Cytotoxicity against human Hep G2 cells by MTT colorimetric method; conditions: HepG2
Method in brief: (§1)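 Human cancer cell lines were obtained from ATCC. Cytotoxicity was measured by the MTT [3-(4,5-dimethylthiazol-2-yl)-2,5-diphenyltetrazolium bromide] colorimetric method.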

MCF7 = assay: Cytotoxicity against human MCF7 cells by MTT colorimetric method; method in brief: as §1
MDA-MB-231 = assay: Cytotoxicity against human MDA-MB-231 cells by MTT colorimetric method; method in brief: as §1
A549 = assay: Cytotoxicity against human A549 cells by MTT colorimetric method; method in brief: as §1

In the case of C=C1C(=O)O[C@@H]2[C@@H]1C[C@H](OC(C)=O)[C@](C)(O)CC/C=C(\C)CC/C=C(\C)[C@@H]2OC(C)=O [CRASSOCOLIDE B], the IC50 [1] is reported as 13.1 µg/mL (≈ 30.1 µM), the IC50 (MCF7) is reported as 10.3 µg/mL (≈ 23.7 µM) and the IC50 (MDA-MB-231) is reported as greater than 30 µg/mL. The IC50 (A549) was 12.1 µg/mL (≈ 27.8 µM).

With C=C1C(=O)O[C@H]2C/C(C)=C/CC/C(C)=C/CC[C@@](C)(O)[C@@H](OC(C)=O)C[C@H]12 [CRASSOCOLIDE C] the IC50 [1] was greater than 30 µg/mL, the IC50 (MCF7) was greater than 30 µg/mL and the IC50 (MDA-MB-231) was greater than 30 µg/mL. The IC50 (A549) was greater than 30 µg/mL.

For C=C1C(=O)O[C@H]2C/C(C)=C/CC/C(C)=C/CC[C@@](C)(O)[C@@H](O)C[C@H]12 [CRASSOCOLIDE D], the IC50 [1] was greater than 30 µg/mL, the IC50 (MCF7) was 15.3 µg/mL (≈ 45.7 µM) and the IC50 (MDA-MB-231) was greater than 30 µg/mL. The IC50 (A549) was 12.5 µg/mL (≈ 37.4 µM).

For C=C1C(=O)O[C@H]2C[C@@]3(C)O[C@@H]3CC/C(C)=C/C[C@@H](OC(C)=O)/C(C)=C/C[C@H]12 [CRASSOCOLIDE F], the IC50 [1] was 2.1 µg/mL (≈ 5.61 µM), the IC50 (MCF7) was 7.4 µg/mL (≈ 19.8 µM) and the IC50 (MDA-MB-231) was 8.8 µg/mL (≈ 23.5 µM). The IC50 (A549) was 3.2 µg/mL (≈ 8.55 µM).

For C=C1C(=O)O[C@@H]2[C@@H]1C[C@H](O)[C@](C)(O)CC/C=C(\C)CC/C=C(\C)[C@@H]2OC(C)=O [CRASSOLIDE A], the IC50 [1] was 3.1 µg/mL (≈ 7.9 µM), the IC50 (MCF7) was 8.9 µg/mL (≈ 22.7 µM) and the IC50 (MDA-MB-231) was 8.6 µg/mL (≈ 21.9 µM). It also gave an IC50 (A549) of 11.9 µg/mL (≈ 30.3 µM).

In the case of COc1cccc2c1C(=O)c1c(O)c3c(c(O)c1C2=O)C[C@@](O)(C(=O)CO)C[C@@H]3O[C@H]1C[C@H](N)[C@H](O)[C@H](C)O1 [DOXORUBICIN], the IC50 [1] is reported as 0.2 µg/mL (≈ 0.368 µM), the IC50 (MCF7) is reported as 0.3 µg/mL (≈ 0.552 µM) and the IC50 (MDA-MB-231) is reported as 0.1 µg/mL (≈ 0.184 µM).

C=C1C(=O)O[C@H]2C[C@]3(C)O[C@H]3CC/C(C)=C/CC/C(C)=C/C[C@H]12 [LOBOPHYTOLIDE] gave an IC50 [1] of 6.3 µg/mL (≈ 19.9 µM), an IC50 (MCF7) of 2.3 µg/mL (≈ 7.27 µM) and an IC50 (MDA-MB-231) of 2 µg/mL (≈ 6.32 µM). For the same compound, the IC50 (A549) was 2.1 µg/mL (≈ 6.64 µM).
